Screening results: PubChem, several laboratories
ABCG2 inh: human ABCG2 inhibition, ABCB1 as counter-screen; Q9UNQ0; IgMXP3 cells, JC-1 efflux, flow cytometry; inhibition, % at 6.6 µM; 190,000 compounds, 0.1% hits; AID 1325;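 active = inhibition above 80%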;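 also: 0% = DMSO and 100% = nicardipine control wells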
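Test system: ABCG2 IgMXP3 and barcoded ABCB1 CCRF-Adr cell mix; Schedule: cells with compound and JC-1, 10 min at 25 °C, rotating, no wash; Technique: flow cytometry of retained JC-1 fluorescence; Measure: % inhibition of efflux relative to nicardipine and DMSO; Controls: nicardipine high and DMSO low controls.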
ABCB1 block: inhibitors of human ABCB1 transporter, ABCG2 counter-screen | 190,000 compounds, 0.067% hits | inhibition, % at 6.6 µM | CCRF-Adr cells, JC-1 efflux, flow cytometry | AID 1326 | P08183; in the data active = inhibition above about 40%;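 also: 0% = vehicle and 100% = reference inhibitor; higher value means more JC-1 retained so stronger ABCB1 efflux block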
Target sequence (P08183 whole entry, looked up): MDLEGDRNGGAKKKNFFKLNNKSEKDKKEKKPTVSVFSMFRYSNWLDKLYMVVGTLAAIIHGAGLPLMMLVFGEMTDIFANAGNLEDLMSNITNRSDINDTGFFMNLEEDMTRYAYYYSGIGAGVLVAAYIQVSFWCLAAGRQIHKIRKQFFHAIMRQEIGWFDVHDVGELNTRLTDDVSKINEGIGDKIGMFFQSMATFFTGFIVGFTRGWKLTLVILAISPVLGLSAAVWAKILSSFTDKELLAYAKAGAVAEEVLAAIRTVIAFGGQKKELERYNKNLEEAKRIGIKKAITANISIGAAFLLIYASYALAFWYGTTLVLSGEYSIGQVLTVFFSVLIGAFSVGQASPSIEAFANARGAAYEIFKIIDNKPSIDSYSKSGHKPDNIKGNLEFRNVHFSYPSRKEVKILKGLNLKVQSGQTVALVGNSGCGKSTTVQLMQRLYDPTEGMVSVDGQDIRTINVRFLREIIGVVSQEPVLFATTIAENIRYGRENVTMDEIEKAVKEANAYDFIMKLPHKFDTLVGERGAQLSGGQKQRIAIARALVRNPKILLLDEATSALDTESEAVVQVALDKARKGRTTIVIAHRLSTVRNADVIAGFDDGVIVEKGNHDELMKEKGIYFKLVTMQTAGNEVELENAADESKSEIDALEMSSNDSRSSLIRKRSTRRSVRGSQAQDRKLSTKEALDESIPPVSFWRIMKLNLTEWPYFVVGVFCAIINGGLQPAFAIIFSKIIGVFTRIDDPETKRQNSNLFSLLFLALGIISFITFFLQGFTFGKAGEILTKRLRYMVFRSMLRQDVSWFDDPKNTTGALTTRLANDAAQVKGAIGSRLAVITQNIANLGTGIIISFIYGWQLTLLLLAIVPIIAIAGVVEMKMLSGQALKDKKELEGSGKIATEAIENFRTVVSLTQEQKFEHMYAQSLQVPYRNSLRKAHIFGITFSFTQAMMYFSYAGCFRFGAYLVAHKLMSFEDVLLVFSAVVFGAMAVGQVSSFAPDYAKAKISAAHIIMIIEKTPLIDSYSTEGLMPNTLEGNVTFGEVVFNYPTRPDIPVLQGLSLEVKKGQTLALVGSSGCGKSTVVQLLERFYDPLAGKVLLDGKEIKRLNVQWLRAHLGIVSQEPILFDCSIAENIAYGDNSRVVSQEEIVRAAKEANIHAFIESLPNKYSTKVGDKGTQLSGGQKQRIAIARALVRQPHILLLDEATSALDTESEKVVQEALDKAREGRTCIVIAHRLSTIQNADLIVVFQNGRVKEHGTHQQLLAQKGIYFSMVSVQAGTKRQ
PKD1 inh: blocks activity of human protein kinase D1; Q15139; PKD1 kinase fluorescence polarization assay; inhibition, % (no concentration beside the values); 200,000 compounds, 0.056% hits; AID 797
L major viab: Leishmania major promastigote growth inhibition; Leishmania major promastigotes, resazurin fluorescence viability; inhibition, % at 10 µM; 200,000 compounds, 9% hits; AID 1063;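 also: promastigotes grown with compound for 44 hours at 28 °C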
Avidin fluor: compound fluoresces at 488/530 nm on avidin beads; compound fluorescence 488/530 nm, flow cytometry; stronger effect = higher value; fluorescence (KMESF) at 10 µM; 220,000 compounds, 0.38% hits; in the data active = fluorescence above about 47
GSH bead fluor: compound fluoresces at 488/530 nm on GSH beads | fluorescence (KMESF) at 10 µM | GSH beads flow cytometry, compound fluorescence 488/530 nm; stronger effect = higher value | 190,000 compounds, 0.25% hits | AID 1776; in the data active = fluorescence above about 89;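 also: glutathione beads carrying GST-tagged Bcl family fusion proteins plus one bare bead set; values are compound well signal with DMSO vehicle wells as background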
Starred values were filed as active, the others as inactive. The full list was thinned out, with hits kept by preference. Rule as the data show it, unless noted: active = inhibition above about 50%; inactive = the rest.

How did O=c1[nH]c(SCc2ccc(F)cc2Cl)nc2ccccc12 do in these assays?
ABCG2 inh: 9.2; ABCB1 block: 1.1; PKD1 inh: 7.3; L major viab: 9.8; Avidin fluor: 10; GSH bead fluor: 18

Results for CC(C)c1ccccc1OCCCCCNCCO ?
ABCG2 inh: 2.2; ABCB1 block: 0.4; PKD1 inh: -6.6; L major viab: 91.2*; Avidin fluor: 48*; GSH bead fluor: 23

What do the screens show for `Cc1cccc(NS(=O)(=O)c2cc(C(=O)N3CCc4ccccc4C3)ccc2Cl)c1C`?
ABCG2 inh: 4.7; ABCB1 block: 4.3; PKD1 inh: -10.5; L major viab: 97.0*; Avidin fluor: 16; GSH bead fluor: 12

What do the screens show for `CCCS(=O)(=O)N1CCCC(C(=O)NCCCN2CCN(c3cccc(Cl)c3)CC2)C1` (centres undefined)?
ABCG2 inh: 1.6; ABCB1 block: 0.4; PKD1 inh: 1.5; L major viab: -2.9; Avidin fluor: 150*; GSH bead fluor: 29

What do the screens show for `CN1CCc2cc3c(c4c2[C@H]1[C@H](O)c1ccccc1-4)OCO3`?
ABCG2 inh: 9.9; ABCB1 block: -0.3; PKD1 inh: -1.9; L major viab: 96.3*; Avidin fluor: 9; GSH bead fluor: 14

How did C=CCn1c(NCc2cc(C)ccc2O)nc2ccccc21 do in these assays?
ABCG2 inh: 3.5; ABCB1 block: 1.1; PKD1 inh: -4.8; L major viab: 38.3; Avidin fluor: 4; GSH bead fluor: 27

How did CSCCC(NS(=O)(=O)c1ccc(Cl)cc1)C(=O)OCc1cccc(Cl)c1 (centres undefined) do in these assays?
ABCG2 inh: 7.6; ABCB1 block: 1.4; PKD1 inh: -6.4; L major viab: 96.9*; Avidin fluor: 13; GSH bead fluor: 13

Results for N#CC1=C(N)OC2=C(CC/C2=C\c2ccc(F)cc2)C1c1ccc(F)cc1 (centres undefined) ?
ABCG2 inh: -1.1; ABCB1 block: 0.2; PKD1 inh: 13.2; L major viab: 100.5*; Avidin fluor: 28; GSH bead fluor: 18

What do the screens show for `Cc1cccnc1Nc1nc(-c2ccccn2)cs1`?
ABCG2 inh: 4.2; ABCB1 block: 0.8; PKD1 inh: 2.3; L major viab: 100.4*; Avidin fluor: 37; GSH bead fluor: 47

What do the screens show for `Fc1cccc(CN2CCN(Cc3nc(-c4cnccn4)no3)CC2)c1`?
ABCG2 inh: 2.7; ABCB1 block: 0.4; PKD1 inh: 1.9; L major viab: -2.1; Avidin fluor: 9; GSH bead fluor: 12

What do the screens show for `Cc1cc(C)c(NC(=S)NC(NC(=O)c2ccccc2)C(Cl)(Cl)Cl)c(C)c1` (centres undefined)?
ABCG2 inh: 0.6; ABCB1 block: -9.2; PKD1 inh: -5.7; L major viab: 6.8; Avidin fluor: 16; GSH bead fluor: 12

What do the screens show for `Cc1ccc(NC(=S)NC(NC(=O)c2ccccc2)C(Cl)(Cl)Cl)c(C)c1` (centres undefined)?
ABCG2 inh: -3.6; ABCB1 block: -0.6; PKD1 inh: -11.1; L major viab: 96.2*; Avidin fluor: 13; GSH bead fluor: 22

How did COC(=O)c1ccc(OCCCCN2CC(C)OC(C)C2)cc1 (centres undefined) do in these assays?
ABCG2 inh: 1.9; ABCB1 block: 0.6; PKD1 inh: -3.7; L major viab: 95.6*; Avidin fluor: 10; GSH bead fluor: 18

Results for CCC(C)c1ccc(NC(=O)c2cccs2)cc1 (centres undefined) ?
ABCG2 inh: 9.2; ABCB1 block: 1.3; PKD1 inh: -1.8; L major viab: 0.7; Avidin fluor: 1; GSH bead fluor: 51

What do the screens show for `CCOc1cc2c3c(c1)C1(C(=O)N3C(C)(C)C=C2C)C(C#N)=C(N)Oc2cc(O)ccc21` (centres undefined)?
ABCG2 inh: -0.5; ABCB1 block: 0.0; PKD1 inh: -1.6; L major viab: 13.1; Avidin fluor: 29; GSH bead fluor: 21

What do the screens show for `CC1(C)CC(=O)C2=C(C1)Nc1ccccc1NC2c1ccc2c(c1)OCO2` (centres undefined)?
ABCG2 inh: 19.2; ABCB1 block: 1.1; PKD1 inh: 18.7; L major viab: 51.2*; Avidin fluor: 14; GSH bead fluor: 36

How did COc1ccc(C2N(c3ccccc3)CCN2c2ccccc2)cc1O do in these assays?
ABCG2 inh: 6.6; ABCB1 block: 0.5; PKD1 inh: -2.2; L major viab: 15.5; Avidin fluor: 13; GSH bead fluor: 16

Results for C(=C\c1ccccc1)/CN1CCN(C(c2ccccc2)c2ccccc2)CC1 ?
ABCG2 inh: -0.2; ABCB1 block: 1.0; PKD1 inh: 6.4; L major viab: 27.2; Avidin fluor: 5; GSH bead fluor: 19

How did CC(=O)O[C@@H]1[C@@]2(C)O[C@H]2CC[C@]23O[C@H]2[C@H](OC3=O)C2=C(C)C(=O)O[C@@]21O do in these assays?
ABCG2 inh: 4.5; ABCB1 block: 0.2; PKD1 inh: 2.2; L major viab: -5.2; Avidin fluor: 10; GSH bead fluor: 16

What do the screens show for `Cn1cc(CC(=O)N2CCN(c3ccc(Cl)cc3)CC2)c2ccccc21`?
ABCG2 inh: 4.7; ABCB1 block: 0.7; PKD1 inh: -11.9; L major viab: 64.7*; Avidin fluor: 12; GSH bead fluor: 16

What do the screens show for `N=c1n(CC(=O)c2ccc([N+](=O)[O-])cc2)c2ccccc2n1Cc1ccc(Cl)cc1`?
ABCG2 inh: 53.3; ABCB1 block: 1.0; PKD1 inh: 12.9; L major viab: 100.0*; Avidin fluor: 25; GSH bead fluor: 11

Results for COc1cc(/C=C/C(=O)c2ccc(NS(=O)(=O)c3ccc(C)cc3)cc2)cc(OC)c1O ?
ABCG2 inh: -0.2; ABCB1 block: -0.3; PKD1 inh: 0.3; L major viab: 82.5*; Avidin fluor: 11; GSH bead fluor: 11

What do the screens show for `CCOc1cc(/C=N\NC(=O)CN2CCOCC2)ccc1OCc1ccc(F)cc1`?
ABCG2 inh: 11.1; ABCB1 block: 1.2; PKD1 inh: -0.7; L major viab: -0.4; Avidin fluor: 13; GSH bead fluor: 5

What do the screens show for `Cc1ccc(Nc2nc(N)nc(CN3CCN(Cc4ccc5c(c4)OCO5)CC3)n2)cc1C`?
ABCG2 inh: 5.8; ABCB1 block: 0.9; PKD1 inh: 0.7; L major viab: 34.1; Avidin fluor: 11; GSH bead fluor: 12

What do the screens show for `CCOC(=O)C1(Cc2ccccc2C(F)(F)F)CCN(C(C)CCn2cccn2)CC1` (centres undefined)?
ABCG2 inh: 0.7; ABCB1 block: 1.1; PKD1 inh: -4.9; L major viab: 49.0; Avidin fluor: 11; GSH bead fluor: 11
